Screening data deposited in PubChem BioAssay by The Scripps Research Institute Molecular Screening Center.
Rows were chosen to be rich in hits. Some 2.6% of all compounds tested hit in one or more screens of this group.
V1aR counter – activates human V1a receptor in oxytocin agonist counter-screen. P37288. CHO-V1R cells, Fluo-8 calcium fluorescence, agonist mode; 0% DMSO, 100% 3 nM vasopressin. activation, % at 3 µM. 320,000 compounds, 0.25% hits. AID 2797;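 active means activation above the mean activation of all tested compounds plus 3 SD, per screening run, cut at about 20% in these data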;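 further: signal is peak over basal fluorescence ratio across a 100 second FLIPR read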
OXTR potentiate – potentiators of human oxytocin receptor. CHO-OTR cells, Fluo-8 calcium fluorescence, potentiator mode; 0% = oxytocin EC15, 100% = EC100. activation, % at 3 µM. 320,000 compounds, 0.061% hits;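 active means activation above that plate's cutoff, the mean activation of tested compounds plus 3 SD, cut at about 6.6% in these data, passing the limit was not always enough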;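 further: 100% uses oxytocin at 75 nM as the full agonist control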
Target sequence (P30559 whole entry, looked up): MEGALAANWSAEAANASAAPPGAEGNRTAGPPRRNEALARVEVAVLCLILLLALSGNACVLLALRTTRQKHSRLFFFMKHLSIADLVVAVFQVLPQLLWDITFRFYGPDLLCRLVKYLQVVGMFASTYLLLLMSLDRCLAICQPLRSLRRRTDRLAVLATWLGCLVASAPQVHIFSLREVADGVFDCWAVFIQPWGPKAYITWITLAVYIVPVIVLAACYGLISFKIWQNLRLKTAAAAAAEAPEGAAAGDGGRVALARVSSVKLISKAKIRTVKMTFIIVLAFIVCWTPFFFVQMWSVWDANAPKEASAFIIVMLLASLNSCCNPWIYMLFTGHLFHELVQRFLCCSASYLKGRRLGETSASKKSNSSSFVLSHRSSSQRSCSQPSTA
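Material: CHO-OTR cells, human receptor; compound dosing: single dose, 3.0 µM nominal final compound concentration; schedule: 6 min compound pre-incubation at room temperature, 100 s kinetic read; measured by: kinetic Fluo-8 calcium fluorescence; read-out basis: % activation vs EC15 and EC100 oxytocin; controls: EC15 oxytocin alone as 0%, 75 nM oxytocin as 100%; replicates: singlicate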
OXTR ag – activates the human oxytocin receptor; CHO-OTR cells, Fluo-8 calcium fluorescence; normalized: DMSO 0%, oxytocin 100%; 320,000 compounds, 0.32% hits; AID 2435; activation, % at 3 µM; P30559;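 active means activation above the mean of all tested compounds plus 3 SD, cutoff set per screening run, cut at about 20% in these data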;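 further: peak over basal fluorescence ratio from a 100 s FLIPR kinetic read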
OX1R antag-1 – antagonists of human orexin 1 receptor (OX1R). AID 485270. inhibition, % at 6.6 µM. OX1R-expressing cells, FRET antagonist read-out. 330,000 compounds, 1.8% hits. O43613; in the data active means inhibition mostly above about 38%, no sharp cut-off; inactive means mostly below about 40%;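 further: 0% = agonist challenge alone and 100% = reference antagonist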
OX1R antag-2 – antagonists of human orexin 1 receptor; inhibition, % at 5 µM; 330,000 compounds, 0.43% hits; AID 434989; CHO/OX1R cells, Fluo-8 calcium fluorescence, orexin A;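 active means inhibition above its plate's threshold, mean inhibition of all tested compounds on the plate plus 3 SD, cut at about 37% in these data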;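 further: 0% = orexin A challenge wells and 100% = SB-334867-A antagonist wells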
CHO parental Ca – counter-screen: ATP calcium response change in parental CHO cells. 330,000 compounds, 0.63% hits. parental CHO-K1, ATP-induced calcium, Fluo-8 fluorescence. inhibition, % at 5.6 µM;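 active means inhibition above that plate's mean sample inhibition plus 3 SD, cut at about 26% in these data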;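 further: 0% = ATP-challenged DMSO wells and 100% = DMSO wells without ATP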
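Material: Parental CHO cells | Reagent: ATP | Compound dosing: Single nominal dose of 5.6 µM per compound | Detection: Intracellular calcium via Fluo-8 no-wash fluorescent dye | Read-out: % inhibition of ATP-induced calcium mobilization | Benchmarks: Low control ATP plus DMSO, high control DMSO only | Replicates: Singlicate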
Active calls of the source: *.

Screening COc1ccc(COCC(O)CN2CCN(S(=O)(=O)c3ccc(C(C)C)cc3)CC2)cc1 (stereo not given) returned V1aR counter 9, OXTR potentiate -12, OXTR ag 9, OX1R antag-1 8, OX1R antag-2 10 and CHO parental Ca -10.
`CCCn1c(=N)c(C(=O)NCC2CCCO2)cc2c(=O)n3cccc(C)c3nc21` (stereo not given) gave V1aR counter 0, OXTR potentiate -4, OXTR ag 1, OX1R antag-1 56*, OX1R antag-2 -7 and CHO parental Ca -5.
`CCC(=O)Oc1c(S(=O)(=O)c2ccc(C)cc2)c(C)nn1C(C)(C)C` gave V1aR counter -2, OXTR potentiate -11, OXTR ag -1, OX1R antag-1 47, OX1R antag-2 -23 and CHO parental Ca 8.
Screening CC(=O)Nc1ccc(S(=O)(=O)NC2=C(N3CCN(Cc4ccccc4)CC3)C(=O)c3ccccc3C2=O)cc1 returned V1aR counter 4, OXTR potentiate -5, OXTR ag -1, OX1R antag-1 34, OX1R antag-2 -18 and CHO parental Ca -17.
O=C(Nc1ccccc1F)c1ccc2snnc2c1 was read as V1aR counter -1, OXTR potentiate 0, OXTR ag -1, OX1R antag-1 71*, OX1R antag-2 -18 and CHO parental Ca -9.
`COc1cccc(-c2csc(NC(=O)Nc3ccccc3)n2)c1` gave V1aR counter 11, OXTR potentiate -22, OXTR ag 11, OX1R antag-1 74*, OX1R antag-2 45* and CHO parental Ca 32*.
For COc1ccccc1NC(=O)C(C)OC(=O)CCCOc1ccccc1 (stereo not given) the results were V1aR counter -2, OXTR potentiate -16, OXTR ag -2, OX1R antag-1 20, OX1R antag-2 -40 and CHO parental Ca -26.
Screening COc1ccc(S(=O)(=O)Nc2cc(S(=O)(=O)N3CCOCC3)ccc2OC)cc1 returned V1aR counter 1, OXTR potentiate -1, OXTR ag 1, OX1R antag-1 2, OX1R antag-2 -11 and CHO parental Ca -7.
For O=C(CN1C(=O)/C(=C/c2ccccc2F)Sc2ccccc21)NCC1CCCO1 (stereo not given) the results were V1aR counter 0, OXTR potentiate -2, OXTR ag -2, OX1R antag-1 66*, OX1R antag-2 22 and CHO parental Ca -20.
`CCN1CCN(C2=C(NS(=O)(=O)c3ccc(C)cc3)C(=O)c3ccccc3C2=O)CC1` gave V1aR counter 1, OXTR potentiate -7, OXTR ag 1, OX1R antag-1 61*, OX1R antag-2 -8 and CHO parental Ca -11.
For COc1ccc(NC(=O)Oc2cc(C)ccc2C(C)C)cc1 the results were V1aR counter 0, OXTR potentiate 0, OXTR ag -1, OX1R antag-1 14, OX1R antag-2 -2 and CHO parental Ca -5.
COc1cccc(NC(=O)N2CCCC2C(=O)NCc2ccco2)c1 (stereo not given) was read as V1aR counter 0, OXTR potentiate -8, OXTR ag 0, OX1R antag-1 0, OX1R antag-2 5 and CHO parental Ca 0.
CCOC(=O)c1nn(-c2cccc(OC)c2)c(-c2ccccc2)c1C(=O)c1ccccc1 was read as V1aR counter 0, OXTR potentiate -1, OXTR ag -2, OX1R antag-1 55*, OX1R antag-2 2 and CHO parental Ca -15.
For O=[N+]([O-])c1ccc(/C=[N+](\[O-])[C@@H]2CCCC[C@@H]2/[N+]([O-])=C/c2ccc([N+](=O)[O-])o2)o1 the results were V1aR counter 1, OXTR potentiate -13, OXTR ag 1, OX1R antag-1 42*, OX1R antag-2 -18 and CHO parental Ca -8.
For Cc1ccc(S(=O)(=O)NCCOc2nc(N(C)C)nc(N3CCOCC3)n2)cc1 the results were V1aR counter -1, OXTR potentiate -5, OXTR ag -1, OX1R antag-1 48*, OX1R antag-2 -1 and CHO parental Ca -23.
For COC(=O)Cc1[nH]c(=S)[nH]c1C(=O)OC the results were V1aR counter 0, OXTR potentiate 1, OXTR ag 0, OX1R antag-1 9, OX1R antag-2 -3 and CHO parental Ca -7.
Screening O=C(Nc1ccc(Br)cn1)c1ccc(Cl)s1 returned V1aR counter 0, OXTR potentiate -6, OXTR ag -2, OX1R antag-1 53*, OX1R antag-2 -21 and CHO parental Ca -31.
Screening Cc1cccc(C(=O)OC2CCOC2=O)c1O (stereo not given) returned V1aR counter 0, OXTR potentiate 4, OXTR ag 1, OX1R antag-1 4, OX1R antag-2 -8 and CHO parental Ca -7.
Screening O=C(COC(=O)c1ccccc1C(=O)c1ccc(Cl)c([N+](=O)[O-])c1)NC1CCCCCC1 returned V1aR counter 0, OXTR potentiate -4, OXTR ag -1, OX1R antag-1 21, OX1R antag-2 48* and CHO parental Ca 39*.
`COc1cccc(NC(=O)CN(C)C(=O)CSCC(=O)Nc2ccc(C)cc2)c1` gave V1aR counter 0, OXTR potentiate 3, OXTR ag -1, OX1R antag-1 30*, OX1R antag-2 12 and CHO parental Ca -13.
Screening C/C(=N\N=C(N)N)c1ccc(Cl)c(Cl)c1 returned V1aR counter 4, OXTR potentiate -20, OXTR ag 5, OX1R antag-1 14, OX1R antag-2 -17 and CHO parental Ca -11.
Cc1ccc2c(c1)sc(-c1ccc(N(C)C)cc1)[n+]2C was read as V1aR counter 0, OXTR potentiate 1, OXTR ag 0, OX1R antag-1 40*, OX1R antag-2 10 and CHO parental Ca 42*.
For O=C1N/C(=N\S(=O)(=O)c2ccccc2)S/C1=C\c1cc([N+](=O)[O-])ccc1O the results were V1aR counter 20*, OXTR potentiate -17, OXTR ag 25*, OX1R antag-1 15, OX1R antag-2 59* and CHO parental Ca 46*.
O=C(CCCOc1ccccc1)Nc1ccc(Cl)cn1 was read as V1aR counter -2, OXTR potentiate -6, OXTR ag -2, OX1R antag-1 14, OX1R antag-2 -10 and CHO parental Ca -8.
Screening CC(NC(=O)c1ccc([N+](=O)[O-])cc1[N+](=O)[O-])c1ccc(-c2ccccc2)cc1 (stereo not given) returned V1aR counter 10, OXTR potentiate -10, OXTR ag 7, OX1R antag-1 21, OX1R antag-2 9 and CHO parental Ca 5.
`Cc1cc(N2CCN(S(=O)(=O)c3ccc(Cl)cc3)CC2)c2ccccc2n1` gave V1aR counter 12, OXTR potentiate -16, OXTR ag 7, OX1R antag-1 30, OX1R antag-2 24 and CHO parental Ca 58*.
